Measurements from ChEMBL document CHEMBL1153637, “Identification and optimisation of a novel series of pyrimidine based cyclooxygenase-2 (COX-2) inhibitors. Utilisation of a biotransformation approach” (Bioorg Med Chem Lett, 2009).
The source made the active and inactive calls. The rule behind the calls is not given here.

How the values were obtained:
[1] = molecular target: T1, Prostaglandin G/H synthase 1 (Homo sapiens, UniProt P23219); experiment: Inhibition of human COX1 expressed in african green monkey COS cells assessed as inhibition of arachidonic acid-stimulated PGE2 production by enzyme immunoassay; type: cell-based
T1 sequence (P23219 whole entry): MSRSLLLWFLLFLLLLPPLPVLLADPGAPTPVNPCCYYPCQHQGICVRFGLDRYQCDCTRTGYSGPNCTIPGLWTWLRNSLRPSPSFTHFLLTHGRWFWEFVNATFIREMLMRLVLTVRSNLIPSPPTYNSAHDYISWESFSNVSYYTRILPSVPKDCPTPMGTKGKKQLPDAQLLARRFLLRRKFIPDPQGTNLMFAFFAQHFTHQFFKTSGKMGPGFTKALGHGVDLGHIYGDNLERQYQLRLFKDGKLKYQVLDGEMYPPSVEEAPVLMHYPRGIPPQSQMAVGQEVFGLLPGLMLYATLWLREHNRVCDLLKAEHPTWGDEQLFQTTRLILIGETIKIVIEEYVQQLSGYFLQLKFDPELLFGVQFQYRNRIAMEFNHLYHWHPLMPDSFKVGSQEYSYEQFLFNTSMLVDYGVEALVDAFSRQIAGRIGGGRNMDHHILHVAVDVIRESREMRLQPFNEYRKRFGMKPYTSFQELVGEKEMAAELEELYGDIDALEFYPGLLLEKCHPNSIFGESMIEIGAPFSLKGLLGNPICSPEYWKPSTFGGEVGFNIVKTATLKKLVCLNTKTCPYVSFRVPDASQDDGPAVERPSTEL

[2] = molecular target: T2, Prostaglandin G/H synthase 2 (Homo sapiens, UniProt P35354); experiment: Inhibition of human COX2 expressed in african green monkey COS cells assessed as inhibition of arachidonic acid-stimulated PGE2 production by enzyme immunoassay; type: cell-based
T2 sequence (P35354 whole entry): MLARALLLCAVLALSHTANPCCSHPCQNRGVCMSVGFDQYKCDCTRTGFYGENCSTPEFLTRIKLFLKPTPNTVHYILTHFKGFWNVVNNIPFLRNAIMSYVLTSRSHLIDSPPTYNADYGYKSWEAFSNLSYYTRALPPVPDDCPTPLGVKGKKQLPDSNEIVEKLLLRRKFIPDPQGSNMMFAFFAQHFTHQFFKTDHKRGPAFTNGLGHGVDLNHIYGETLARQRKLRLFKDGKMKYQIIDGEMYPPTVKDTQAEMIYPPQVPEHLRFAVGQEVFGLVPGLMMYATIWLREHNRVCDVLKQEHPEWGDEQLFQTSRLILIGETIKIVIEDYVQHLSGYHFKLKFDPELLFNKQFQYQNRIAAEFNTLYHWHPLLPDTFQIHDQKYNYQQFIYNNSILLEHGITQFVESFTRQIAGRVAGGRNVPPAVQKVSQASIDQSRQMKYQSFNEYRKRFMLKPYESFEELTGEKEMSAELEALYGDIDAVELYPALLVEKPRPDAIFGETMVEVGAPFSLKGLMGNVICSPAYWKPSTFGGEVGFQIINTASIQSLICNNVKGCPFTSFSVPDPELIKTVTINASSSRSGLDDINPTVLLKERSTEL

Homo sapiens = species: Homo sapiens; experiment: Selectivity ratio of IC50 for human COX1 to IC50 for human COX2
Method in brief: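 Ratio of the COX-1 IC50 to the COX-2 IC50. Both IC50s are for inhibition of PGE2 production by COS cells stably expressing human COX-1 or human COX-2, after stimulation with arachidonic acid.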

[3] = molecular target: T1, Prostaglandin G/H synthase 1; experiment: Inhibition of human COX1 expressed in african green monkey COS cells assessed as inhibition of arachidonic acid-stimulated PGE2 production upto 100 uM by enzyme immunoassay; type: cell-based
Method in brief: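 COS cells stably expressing human COX-1 were stimulated with arachidonic acid, and PGE2 production was measured. IC50 was taken as the concentration inhibiting PGE2 output.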

Rattus norvegicus = species: Rattus norvegicus; experiment: Antiinflammatory activity in Freund's complete adjuvant-induced rat inflammatory pain model assessed as change in weight bearing ability on inflamed paw pretreated 1 hr before and measured 6 hrs after FCA challenge; type: functional

| SMILES | IC50 [1] | IC50 [2] | Ratio IC50 (Homo sapiens) | Activity [3] | ED50 (Rattus norvegicus) |
| --- | --- | --- | --- | --- | --- |
| CS(=O)(=O)c1ccc(-c2cnc(Cc3ccccn3)nc2-c2ccc(F)cc2)cc1 | > 100 µM | 6320 nM | > 16 | – | – |
| CS(=O)(=O)c1ccc(-c2cnc(Oc3ccccc3)nc2-c2ccc(F)cc2)cc1 | > 100 µM | > 4640 nM | – | – | – |
| CS(=O)(=O)c1ccc(-c2cnc(Cc3ccccc3O)nc2-c2ccc(F)cc2)cc1 | – | 43 nM | – | – | – |
| CC(C)c1ncc(-c2ccc(S(C)(=O)=O)cc2)c(-c2ccc(F)cc2)n1 | 10 µM | 1140 nM | 8.8 | – | – |
| CS(=O)(=O)c1ccc(-c2cnc(Sc3ccccc3)nc2-c2ccc(F)cc2)cc1 | > 100 µM | > 7200 nM | – | – | – |
| CS(=O)(=O)c1ccc(-c2cnc(Cc3ccc(F)cc3)nc2-c2ccc(F)cc2)cc1 | > 100 µM | 277 nM | > 361 | – | – |
| CS(=O)(=O)c1ccc(-c2cnc(Nc3ccccc3)nc2-c2ccc(F)cc2)cc1 | > 100 µM | 56 nM | > 1780 | – | – |
| CS(=O)(=O)c1ccc(-c2cnc(Cc3ccc(F)cc3F)nc2-c2ccc(F)cc2)cc1 | > 52.1 µM | 114 nM | > 457 | – | – |
| CS(=O)(=O)c1ccc(-c2cnc(C(O)c3ccccc3)nc2-c2ccc(F)cc2)cc1 (configuration not stated) | – | 57 nM | – | inactive | 1.6 mg/kg |
| CN(c1ccccc1)c1ncc(-c2ccc(S(C)(=O)=O)cc2)c(-c2ccc(F)cc2)n1 | 4.34 µM | 85 nM | 51 | – | – |
| CS(=O)(=O)c1ccc(-c2cnc(Cc3ccccc3)nc2-c2ccc(F)cc2)cc1 | > 34 µM | 104 nM | > 326 | – | – |
| CS(=O)(=O)c1ccc(-c2cnc(Cc3ccccc3)[n+]([O-])c2-c2ccc(F)cc2)cc1 | – | 717 nM | – | – | – |
| CS(=O)(=O)c1ccc(-c2cnc(CCc3ccccc3)nc2-c2ccc(F)cc2)cc1 | 29.4 µM | 5260 nM | 5.6 | – | – |
| CS(=O)(=O)c1ccc(-c2cnc(NCc3ccccc3)nc2-c2ccc(F)cc2)cc1 | > 100 µM | 686 nM | > 145 | – | – |
| CS(=O)(=O)c1ccc(-c2cnc(CC3CCCCC3)nc2-c2ccc(F)cc2)cc1 | 2.97 µM | 12 nM | 247 | – | – |
| Cn1cccc1Cc1ncc(-c2ccc(S(C)(=O)=O)cc2)c(-c2ccc(F)cc2)n1 | 6.54 µM | 23 nM | 284 | – | – |
